Results as given in ChEMBL document CHEMBL1142234, “Structure-based discovery of an inhibitor of Arf activation by Sec7 domains through targeting of protein-protein complexes” (Proc Natl Acad Sci U S A, 2007).
Active and inactive are the calls of the source. No cut-off for these calls is given here.

What was measured:
[1] = molecular target: ADP-ribosylation factor 5 (Homo sapiens) (UniProt P84085); assay: Inhibition of ARNO-stimulated nucleotide exchange of Arf5
Summary of the method: (§1)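 GDP-loaded Arf isoforms truncated of the N-terminal helix (1 μM) with 50 nM Sec7 GEF. Runs were done with or without 150 μM inhibitor, preincubated 5 min, at 37°C in Tris pH 8/NaCl/MgCl2/2-mercaptoethanol buffer. Reaction was started with 2 μM mGTP and nucleotide exchange followed by time-resolved fluorescence.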

[2] = Inhibition of delta17 Arf1 activation stimulated by Sec7 domain of BIG1
Homo sapiens [3] = species: Homo sapiens; assay: Effect on activation of human RhoA/Gef337 at 150 uM
Summary of the method: (§2)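 Specificity panel: each small GTPase (1 μM, GST-fused RhoG or RhoA) with its GEF (50 nM; DH1 domain of TRIO or DH domain of GEF337), with or without 150 μM inhibitor. Exchange started with 2 μM mGTP and followed by time-resolved fluorescence.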

[4] = Inhibition of mGDP/GTP exchange on delta17 Arf1 at 150 uM
MDCK [5] = assay: Inhibition of rate of migration in MDCK cells expressing wild type ARNO; type: functional, cell-based; conditions: Canis lupus familiaris
Summary of the method: (§3)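 MDCK cells carrying tetracycline-repressible myc-wt-ARNO were grown as monolayers on collagen I and scratch-wounded. Cells were kept in MEM/5% FBS with or without compound. Doxycycline at 20 ng/ml repressed the transgene (endogenous ARNO only); without it, wt-ARNO was expressed. Wound closure was imaged every 5 min for 16 h at 37°C. Rate (μm2/h) was taken from hourly area increments over 8 h. Means ± SD of ≥3 experiments.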

[6] = molecular target: ADP-ribosylation factor 6 (Homo sapiens) (UniProt P62330); assay: Inhibition of ARNO-stimulated nucleotide exchange of Arf6; summary of the method: as §1
Chain of ADP-ribosylation factor 6 (Homo sapiens) (P62330 whole entry): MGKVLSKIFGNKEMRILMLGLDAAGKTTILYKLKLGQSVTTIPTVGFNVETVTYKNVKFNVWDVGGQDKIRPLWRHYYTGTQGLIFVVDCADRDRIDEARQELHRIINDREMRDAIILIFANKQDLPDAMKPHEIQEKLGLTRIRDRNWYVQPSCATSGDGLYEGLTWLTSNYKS

Homo sapiens [7] = species: Homo sapiens; assay: (§4) Inhibition of human Arf-GDP-ARNO complex at 100 uM by fluorescence anisotropy
Summary of the method: (§5)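 Alexa 488 N-terminally labelled [Δ17]Arf1-GDP was held at 10 nM and titrated by serial dilution of wild-type ARNO Sec7, starting at 400 μM, with or without 100 μM inhibitor.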

[8] = Inhibition of GTP binding to Arf-ARNO complex
Summary of the method: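 Nucleotide-free Arf1/ARNO complex made by removing GDP with alkaline phosphatase (20 units) plus 2 mM EDTA. GTP binding to the complex (0.2 μM) started with 1 μM mGTP, with or without 150 μM inhibitor. Mant fluorescence read at 37°C in Tris pH 8 buffer with MgCl2; mean ± SD of ≥3 experiments.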

[9] = molecular target: ADP-ribosylation factor 1 (Homo sapiens) (UniProt P84077); assay: Reduction in nucleotide exchange on Arf1 using ARNO4M
Chain of ADP-ribosylation factor 1 (Homo sapiens) (P84077 whole entry, the tested form may be a part): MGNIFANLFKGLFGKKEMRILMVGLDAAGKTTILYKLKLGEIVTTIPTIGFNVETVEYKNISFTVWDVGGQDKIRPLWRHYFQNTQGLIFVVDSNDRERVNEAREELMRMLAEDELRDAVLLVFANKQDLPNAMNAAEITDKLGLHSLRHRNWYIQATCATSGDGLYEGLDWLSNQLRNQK
Summary of the method: (§6)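 [Δ17]Arf1 lacking its N-terminal helix, GDP-loaded, with the BFA-sensitised Sec7 domain of human ARNO (4 mutations). Inhibitor was preincubated 5 min, then GTP or mGTP was added. Apparent rate constants were fitted. Means ± SD of ≥3 independent experiments.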

[10] = Inhibition of mGTP/GTP exchange on delta17 Arf1 at 150 uM
HeLa [11] = assay: Dispersion of cis golgi marker betaCoP in human HeLa cells at 100 uM for 2 hrs; type: functional, cell-based
Summary of the method: (§7)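 HeLa cells were exposed 2 h to 100 μM compound, with 0.5% DMSO as vehicle control, then fixed. Primary antibody was applied overnight at 4°C in PBS/0.25% BSA/0.01% Tween 20/0.01% saponin: TGN46 1:200, βCOP 1:100, KDEL receptor 1:500. Alexa 488 secondary was applied 20 min at room temperature. Marker localisation was imaged by confocal microscopy.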

MDCK [12] = assay: Inhibition of rate of migration of MDCK cells expressing endogenous levels of ARNO; type: functional, cell-based; conditions: Canis lupus familiaris; summary of the method: as §3
HeLa [13] = assay: Dispersion of cis golgi marker KDEL in human HeLa cells at 100 uM for 2 hrs; type: functional, cell-based; summary of the method: as §7
HeLa [14] = assay: Dispersion of trans golgi marker TGN46 in human HeLa cells at 100 uM for 2 hrs; type: functional, cell-based; summary of the method: as §7
[15] = molecular target: ADP-ribosylation factor 1 (Homo sapiens) (UniProt P84077); assay: Inhibition of ARNO-stimulated nucleotide exchange of Arf1; summary of the method: as §1
MDCK [16] = assay: Increase in rate of migration of MDCK cells expressing wild type ARNO relative to non-induced wild type ARNO cells; type: functional, Canis lupus familiaris
Summary of the method: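 MDCK cells stably carrying N-terminal c-myc wt-ARNO under a tetracycline-repressible transactivator, grown on collagen I (3 μg/ml). Confluent monolayers were scratch-wounded, then kept in MEM/5% FBS with 20 ng/ml doxycycline (repressed) or without it (induced). Time-lapse imaging every 5 min for 16 h at 37°C, 5% CO2. Wound-area rate (μm2/h) was taken over 1-h intervals for 8 h; mean ± SD, ≥3 experiments.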

[17] = Inhibition of delta14 Arf5 activation stimulated by Sec7 domain of BIG1
Homo sapiens [18] = species: Homo sapiens; assay: Effect on activation of human RhoG/TriD1 at 150 uM; summary of the method: as §2
HeLa [19] = assay: Inhibition of endogenous Arf activation in human HeLa cells; type: cell-based
Summary of the method: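 Activation of endogenous Arf proteins in HeLa cells was measured by pull-down of GTP-loaded Arf through binding to the GGA3 effector.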

[20] = as §4; summary of the method: as §5
[21] = Inhibition of delta17 Arf1 using ARNO4M; conditions: read-out: Ki app; summary of the method: as §6

Chain of ADP-ribosylation factor 5 (Homo sapiens) (P84085 whole entry, the tested form may be a part, canonical isoform): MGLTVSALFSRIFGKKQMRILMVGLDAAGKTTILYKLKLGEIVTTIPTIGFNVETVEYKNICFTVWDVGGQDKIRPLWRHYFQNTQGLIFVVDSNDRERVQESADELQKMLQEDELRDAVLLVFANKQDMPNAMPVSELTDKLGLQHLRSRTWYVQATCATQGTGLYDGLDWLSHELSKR

## O=[N+]([O-])c1ccc(Nc2c([N+](=O)[O-])ccc3c2=NC2(CCCCC2)N=3)cc1
[1]
  Activity: Active
[2]
  Activity: Active
Homo sapiens [3]
  Activity: 0.0028 s⁻¹
[4]
  Kapp: 0.0004 s⁻¹
MDCK [5]
  Activity: Active
[6]
  Activity: inactive
Homo sapiens [7]
  Activity: inactive
[8]
  Kapp: 0.085 s⁻¹
[9]
  Kapp: 0.0078 s⁻¹
[10]
  Kapp: 0.0005 s⁻¹
HeLa [11]
  Activity: Active
MDCK [12]
  Activity: Active
HeLa [13]
  Activity: Active
HeLa [14]
  Activity: Active
[15]
  Activity: Active
MDCK [16]
  Activity: 54%
[17]
  Activity: Active
Homo sapiens [18]
  Activity: 0.003 s⁻¹
HeLa [19]
  Activity: Active

## C[C@H]1CCC/C=C/[C@@H]2C[C@H](O)C[C@H]2[C@H](O)/C=C/C(=O)O1 [BREFELDIN A]
[20]
  Kd: 8.6 µM
[21]
  Ki: 15 µM
HeLa [11]
  Activity: Active
HeLa [13]
  Activity: Active
